Experimental data from different studies.
Each line is one published result; the experiments were not run side by side.
Target: 5-hydroxytryptamine receptor 1A (HTR1A, Homo sapiens, UniProt P08908)
Sequence (P08908 1-422, as in one of the studies): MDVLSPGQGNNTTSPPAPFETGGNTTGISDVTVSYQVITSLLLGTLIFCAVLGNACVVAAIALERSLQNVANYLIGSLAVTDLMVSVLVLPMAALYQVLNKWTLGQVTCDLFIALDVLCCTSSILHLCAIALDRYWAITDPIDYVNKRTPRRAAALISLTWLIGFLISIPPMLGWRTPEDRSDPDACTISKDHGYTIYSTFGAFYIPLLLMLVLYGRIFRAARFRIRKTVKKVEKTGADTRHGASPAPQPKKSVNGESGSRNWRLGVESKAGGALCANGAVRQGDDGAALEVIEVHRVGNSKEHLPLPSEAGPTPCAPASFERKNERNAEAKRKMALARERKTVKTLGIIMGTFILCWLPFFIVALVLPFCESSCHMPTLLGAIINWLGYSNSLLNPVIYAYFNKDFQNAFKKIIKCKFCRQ

SMILES	read-out	method	quantity	value
CCCC[C@H](NC(=O)[C@H](C)c1c(C)[nH]c2ccc(O)cc12)c1ncc(-c2cc3ccccc3nc2OC)[nH]1	cell-free assay		Ki	2080 nM
CCOc1c(O)cc(Br)c2c1CN1CCc3cc(OCC(F)F)c(O)cc3[C@@H]1C2	cell-free assay	radioligand	Ki	334 nM
C[C@@H]1Cc2ccccc2N1C(=O)NCCCCN(C)[C@@H]1Cc2cccc3[nH]c(=O)n(c23)C1	ligand displacement	radioligand	Ki	33.2 nM
CN1CCCCC1CCN1c2ccccc2Sc2ccc([S+](C)[O-])cc21 (stereo not drawn)	ligand displacement	radioligand	IC50	33.1 nM
CN(CCCCNC(=O)c1cc2ccccc2[nH]1)[C@@H]1Cc2cccc3[nH]c(=O)n(c23)C1	ligand displacement	radioligand	Ki	127 nM
O=C1c2ccccc2CCN1CCCCN1CCN(c2cccc(Cl)c2Cl)CC1	ligand displacement	radioligand	Ki	1.5 nM
COc1ccccc1N1CCN(CCCCOc2ccc3c(c2)NC(=O)CC3)CC1	ligand displacement	radioligand	Ki	0.28 nM
CCCCN1CCC(COC(=O)c2ccc(N)c(OCF)c2)CC1	cell-free assay	radioligand	Ki	> 10000 nM
CCNC(=O)c1cc2c(N3CCOC[C@@H]3C)ccnc2[nH]1	cell-free assay	radioligand	Ki	> 10000 nM
